Laboratory results published in ChEMBL document CHEMBL1122069, “Double-head haptens. Synthesis of and experimentally induced contact sensitivity to substances containing two unrelated haptens, pyrocatechol and alpha-methylene-gamma-butyrolactone, in the same molecule” (1982).

Columns and labels:
Assay type in all cases: functional
Cavia porcellus [1] = species on record: Cavia porcellus; assay: Results of Open epicutaneous test (OET) in guinea pigs sensitized by mixture of mono […] (18) and (19) and expressed as No. of sensitive animals out of 8 animals tested
Outline: (§1)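 Guinea pigs sensitized by an injection repeated 4 times on alternate days, followed by 15 days rest before open epicutaneous challenge. Controls received intradermal 1:1 FCA-saline emulsion on alternate days, five injections in all. Irritation thresholds were first set on FCA-injected controls using the elicitation procedure. Read-out was average skin reaction and number of sensitive animals.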

Cavia porcellus [2] = species on record: Cavia porcellus; assay: Open epicutaneous test (OET) was conducted using 0.72 M compound deposited on a circular shaved flank of guinea pig sensitized by mono […] (19); erythema plus swelling going well beyond test area.; outline: as §1
Cavia porcellus [3] = species on record: Cavia porcellus; assay: Open epicutaneous test (OET) was conducted using 0.72 M compound deposited on a circular shaved flank of guinea pig sensitized by mono […] (18); no reaction; outline: as §1
Cavia porcellus [4] = species on record: Cavia porcellus; assay: Open epicutaneous test (OET) was conducted using 0.72 M compound deposited on a circular shaved flank of guinea pig sensitized by mixture of mono […] (18) and (19); erythema on the test area; outline: as §1
Cavia porcellus [5] = species on record: Cavia porcellus; assay: Results of Open epicutaneous test (OET) in guinea pigs sensitized by bi […] (3) and expressed as No. of sensitive animals out of 8 animals tested; outline: as §1
Cavia porcellus [6] = species on record: Cavia porcellus; assay: Results of Open epicutaneous test (OET) in guinea pigs sensitized by mono […] (18) and expressed as No. of sensitive animals out of 8 animals tested; outline: as §1
Cavia porcellus [7] = species on record: Cavia porcellus; assay: Open epicutaneous test (OET) was conducted using 0.72 M compound deposited on a circular shaved flank of guinea pig sensitized by double […] (3); no reaction; outline: as §1
Cavia porcellus [8] = species on record: Cavia porcellus; assay: Results of Open epicutaneous test (OET) in guinea pigs sensitized by mono […] (19) and expressed as No. of sensitive animals out of 8 animals tested; outline: as §1
Cavia porcellus [9] = species on record: Cavia porcellus; assay: Open epicutaneous test (OET) was conducted using 0.72 M compound deposited on a circular shaved flank of guinea pig sensitized by bi […] (3); erythema on the test area; details: in the assay text read “0.072 M” for “0.72 M”; outline: as §1
Cavia porcellus [10] = species on record: Cavia porcellus; assay: Open epicutaneous test (OET) was conducted using 0.72 M compound deposited on a circular shaved flank of guinea pig sensitized by mono […] (19); no reaction; details: in the assay text read “0.072 M” for “0.72 M”; outline: as §1
Cavia porcellus [11] = species on record: Cavia porcellus; assay: Open epicutaneous test (OET) was conducted using 0.72 M compound deposited on a circular shaved flank of guinea pig sensitized by mono […] (18); erythema on the test area; outline: as §1

Row | Compound | No. of sensitive animals (Cavia porcellus [1]) | Average skin reaction (Cavia porcellus [2]) | Average skin reaction (Cavia porcellus [3]) | Average skin reaction (Cavia porcellus [4]) | No. of sensitive animals (Cavia porcellus [5]) | No. of sensitive animals (Cavia porcellus [6]) | Average skin reaction (Cavia porcellus [7]) | No. of sensitive animals (Cavia porcellus [8]) | Average skin reaction (Cavia porcellus [9]) | Average skin reaction (Cavia porcellus [10]) | Average skin reaction (Cavia porcellus [11])
1 | C=C1CC(CCCCCCc2cccc(OC)c2OC)OC1=O (centres undefined) | 8 | 2.6 | 0 | 1.1 | 0 | 0 | 0 | 8 | – | – | –
2 | C=C1CC(CCCCCCc2cccc(O)c2O)OC1=O (centres undefined) | 8 | – | 0.2 | 0.9 | 6 | 3 | – | 1 | 0.9 | <0.1 | –
3 | CC1CC(CCCCCCc2cccc(O)c2O)OC1=O (centres undefined) | 8 | – | – | 1.1 | 6 | 7 | – | 0 | 0.8 | 0 | 1.4
